Activity calls are given as the source filed them. The rule behind the calls is not given here.
Legend:
[1] = test system: Chlamydia trachomatis; test: (§1) Anti-Chlamydial activity against Chlamydia trachomatis Serovar LGV-L2 infected in Hep2 cells assessed as reduction in size and number of chlamydial inclusion at 1 ug/ml treated at 8 hrs post-infection and 24 hrs later re-infecting fresh Hep2 cells monolayer with infected cells and measured at 24 hrs post re-infection by immunofluorescence staining based microscopy analysis; format: functional, organism-based
In short: (§2)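 HEp-2 cells in DMEM with 10% FBS, infected with C. trachomatis L2 at MOI 1. Compounds added 8 hpi in triplicate; DMSO stocks at 50 mg/mL. At 24 hpi lysates collected in sucrose storage medium, frozen at −80 °C, and used to infect fresh HEp-2 monolayers in 10-fold dilutions. After 24 h, stained with goat anti-MOMP and Alexa488 secondary. Inclusions counted in 15 fields at 20x; IFU = mean count per field corrected for dilution.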

[2] = test system: Chlamydia trachomatis; test: as §1, with “50” for “1”; format: functional, organism-based; in short: as §2
[3] = test system: Chlamydia trachomatis; test: as §1, with “Anti-chlamydial” for “Anti-Chlamydial”, “in” for “in size and number of”, “chlamydial infectivity by measuring decrease in” for “chlamydial”, “inclusion forming units” for “inclusion”, “50” for “1”; format: functional, organism-based; in short: as §2
[4] = test system: Neisseria meningitidis; test: Antimicrobial activity against Neisseria meningitidis MC58 assessed as bacterial growth inhibition measured after 18 to 20 hrs; format: functional
[5] = test system: Haemophilus influenzae; test: Antimicrobial activity against Haemophilus influenzae H2192 assessed as bacterial growth inhibition measured after 18 to 20 hrs; format: functional
[6] = test system: Chlamydia trachomatis; test: as §1, with “Anti-chlamydial” for “Anti-Chlamydial”, “in” for “in size and number of”, “inclusion growth by measuring appearance of small and irregular inclusions” for “inclusion”, “3” for “1”; format: functional, organism-based; in short: as §2
[7] = test system: Chlamydia trachomatis; test: Anti-chlamydial activity against Chlamydia trachomatis Serovar LGV-L2 infected in Hep2 cells assessed as inhibition of chlamydial inclusion at 50 ug/ml treated at 8 hrs post infection and measured at 24 hrs post-infection by immunofluorescence assay; format: functional, organism-based
In short: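 HEp-2 cells infected with C. trachomatis serovar L2. Compounds at 50 μg/mL added 8 hpi; inclusion number and size assessed by immunofluorescence at 24 hpi against untreated cells. Cell morphology and viability checked by phase-contrast microscopy.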

[8] = test system: HEp-2; test: Toxicity in human Hep2 cells infected with Chlamydia trachomatis Serovar LGV-L2 assessed as cell morphology at 50 ug/ml treated at 8 hrs post-infection and measured at 24 hrs post-infection by phase contrast microscopy; format: cell-based
In short: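 HEp-2 cells grown in DMEM with 2% L-glutamine and 10% FBS at 37 °C, infected with C. trachomatis serovar L2. Compound at 50 μg/mL added 8 h post-infection, then incubated 16 h more (24 h total). Cell morphology and viability checked by phase-contrast microscopy alongside untreated infected cells.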

C[C@H]1c2cccc(O)c2C(=O)C2=C(O)[C@]3(O)C(=O)C(C(N)=O)=C(O)[C@@H](N(C)C)[C@@H]3[C@@H](O)[C@@H]21
inhibition [1]: Active

CC(C)(C(=O)NCCCc1ccccc1)S(=O)(=O)c1ccc(C(F)(F)F)cn1
inhibition [2]: Active | inhibition [3]: Active | Activity [4]: 16 µg/mL | Activity [5]: 8 µg/mL

CC1(C)S[C@@H]2[C@H](NC(=O)Cc3ccccc3)C(=O)N2[C@H]1C(=O)O
inhibition [6]: Active

CC(C)(C(=O)NCCSc1ccccc1Cl)S(=O)(=O)c1ccc(C(F)(F)F)cn1
inhibition [7]: Active | Activity [4]: 64 µg/mL | Activity [5]: 32 µg/mL

CC(C)(Sc1ccc(C(F)(F)F)cn1)C(=O)NCCCc1ccccc1
Activity [8]: Toxic

— ChEMBL document CHEMBL4342502, “Synthesis and Antichlamydial Activity of Molecules Based on Dysregulators of Cylindrical Proteases” (J Med Chem, 2020)
